Shown are actives, neighbours in structure and some others; about 3.8% of the full set was active somewhere.
Kir21 block: blocks the mouse Kir2.1 inward-rectifier potassium channel. B-score at 10 µM. P35561. actives 0.85% (n = 310,000). HEK293-Kir2.1, FluxOR thallium flux fluorescence; stronger effect = lower value. AID 1672;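 active = fluorescence ratio B-score at or below minus 3 SD of library scores, with starting-brightness B-score within 2 SD, cut at about -4.2 in these data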;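 note: channel flux triggered by added potassium and thallium sulfate stimulus; B-score of peak minus minimum fluorescence over baseline after thallium stimulus; more negative B-score means stronger Kir2.1 block with less thallium influx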
hERG rescue: shields human hERG channel from block by proarrhythmic agents; CHO-hERG, FluxOR thallium flux, dofetilide IC70 present; activation (rescue from dofetilide block), less the hit threshold, % at 10 µM; actives 0.51% (n = 310,000);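 active = activation above the mean of controls blocked by dofetilide plus 5 SD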;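 note: thallium influx through hERG after potassium depolarization seen as dye fluorescence rise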
KCNQ1 pot: potentiates or activates the human KCNQ1 potassium channel | P51787 | CHO-K1 KCNQ1, thallium flux FluxOR fluorescence; stronger effect = higher value | actives 0.35% (n = 310,000) | B-score at 10 µM;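 active = fluorescence ratio B-score, a plate-corrected score, at least three library SD, with initial intensity B-score within 5 SD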
Target sequence (P51787 whole entry, looked up): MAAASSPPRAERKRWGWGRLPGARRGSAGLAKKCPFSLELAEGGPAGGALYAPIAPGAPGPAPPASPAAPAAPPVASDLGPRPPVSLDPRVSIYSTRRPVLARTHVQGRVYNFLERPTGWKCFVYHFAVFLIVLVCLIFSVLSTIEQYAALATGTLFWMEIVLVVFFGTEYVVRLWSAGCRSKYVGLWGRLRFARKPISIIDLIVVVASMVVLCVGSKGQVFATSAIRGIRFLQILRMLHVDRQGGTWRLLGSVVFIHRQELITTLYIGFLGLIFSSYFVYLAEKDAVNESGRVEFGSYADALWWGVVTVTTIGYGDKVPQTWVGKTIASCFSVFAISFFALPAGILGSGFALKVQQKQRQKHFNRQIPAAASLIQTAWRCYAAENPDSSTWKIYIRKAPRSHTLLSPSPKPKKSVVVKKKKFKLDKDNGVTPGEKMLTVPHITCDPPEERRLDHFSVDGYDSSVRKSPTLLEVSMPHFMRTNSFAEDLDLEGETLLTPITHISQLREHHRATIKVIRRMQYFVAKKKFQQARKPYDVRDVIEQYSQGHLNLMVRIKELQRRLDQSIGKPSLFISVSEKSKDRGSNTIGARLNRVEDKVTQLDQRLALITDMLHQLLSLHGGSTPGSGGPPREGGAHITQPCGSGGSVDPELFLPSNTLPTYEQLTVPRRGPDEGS
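Doses: Single concentration per compound, DMSO matched to controls | Test system: KCNQ1-transfected CHO-K1 cells | Timing: 90 min dye loading and 20 min compound exposure, both at room temperature | Measured by: Kinetic FluxOR thallium fluorescence, 10-s 1-Hz baseline, 110-s post-stimulus read | Medium: Assay buffer with matched DMSO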
KCNK3 inh: human KCNK3 channel inhibition, primary screen | actives 0.84% (n = 340,000) | O14649 | CHO-KCNK3 thallium flux, FluxOR fluorescence; stronger effect = lower value | B-score at 10 µM;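 active = B-score under library mean minus 4 SD, starting fluorescence ratio at most library mean plus 5 SD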;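 note: more negative B-score means stronger inhibition of thallium flux through KCNK3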
KCNQ1 block: human KCNQ1 channel inhibition; B-score at 10 µM; CHO-K1 KCNQ1, FluxOR thallium flux fluorescence; stronger effect = higher value; actives 1.3% (n = 310,000); P51787;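 active = compounds whose thallium flux B-score, printed positive for inhibition, exceeds three library SD while starting fluorescence stays within three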;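 note: channel opened by potassium depolarization with thallium stimulus after 20 min compound exposure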
KCNK9 inh: blocks the human KCNK9 two-pore domain potassium channel; Q9NPC2; HEK293 KCNK9, FluxOR thallium flux fluorescence; stronger effect = lower value; B-score at 10 µM; actives 1.2% (n = 310,000); AID 488922;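 active = ratio B-score over 3 SD below the library mean, with starting fluorescence within 5 SD of its mean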;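 note: negative B-score means less thallium flux so channel inhibition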
Active calls of the source: *; i = inactive; . = no result given.

SMILES	Kir21 block	hERG rescue	KCNQ1 pot	KCNK3 inh	KCNQ1 block	KCNK9 inh
O=C(Oc1c(-c2ccccc2)c(=O)n2c3c(cccc13)CC2)c1cccc([N+](=O)[O-])c1	-0.64	-11.3	i	i	6*	i
Cc1cc(C)c(S(=O)(=O)N2CCN(C(=O)c3ccc(-n4nc(C)c(Cl)c4C)cc3)CC2)c(C)c1	.	.	.	i	.	.
Cc1ccc(-c2csc3ncnc(N4CCN(c5ccccc5O)CC4)c23)cc1	2.34	-10.9	i	i	i	i
Oc1ccccc1Nc1nc(NCc2ccco2)c2ccccc2n1	-0.14	-25.2	i	i	i	i
CC(=O)C1=C(C)NC(SCC(=O)c2ccc(Cl)cc2)=C(C#N)C1c1ccco1 (configuration not stated)	-1.11	-5.4	i	i	i	-15.1*
COC(=O)c1cc(CSC(=N)N)ccc1OCCC(C)C	-9.47*	-9.5	i	i	i	i
Cc1ccc(C(=O)Oc2ccc([N+](=O)[O-])cc2)cc1S(=O)(=O)N1CCCCCC1	-1.72	-8.0	i	i	i	-8.06*
O=C(CCn1nc(-c2ccc(F)cc2)ccc1=O)NCc1ccccc1	-0.87	-5.3	i	i	i	i
COc1ccccc1-c1ccc(/C=C2\C=CC(=O)O2)o1	-2.72	-8.4	i	i	i	i
CC1(C)CC(=O)CC(=NCC(=O)O)C1	1.9	4.7*	i	i	i	i
Cc1nc(SCC(=O)NCC2CCCO2)c2c3c(sc2n1)CCCC3 (configuration not stated)	-0.39	15.5*	13*	i	i	i
CCCN(Cc1ccccc1)C(=S)NC(=O)c1ccccc1[N+](=O)[O-]	-0.78	29.0*	i	i	i	i
COc1ccccc1CNC(=O)CNC(=O)[C@@H]1Cc2ccccc2CN1	0.04	-5.9	i	i	i	i
O=C(CSc1nccn1-c1ccc(Cl)cc1)N1CCCc2ccccc21	-9.34*	-9.2	i	i	i	i
Cc1ccc(SCc2nn(C)c(Cl)c2C=O)cc1	0	-6.8	i	i	i	i
Cc1nc(N)nc(N)c1CCCc1ccc(Cl)c(Cl)c1	-7.81*	-14.0	i	i	i	i
Cc1ccc(C)c2c1cc(C)c1nnc(SCC(=O)Nc3nc4c(s3)CCCC4)n12	-0.03	-3.5	i	i	i	i
COc1ccc(C(=O)NC(=S)N(C)Cc2ccccc2)cc1Br	1.02	-6.1	i	i	i	i
COCc1[nH][nH]c(=O)c1C=NCC(=O)OC	0.81	-10.9	i	i	i	i
CCOc1cccc(Oc2ccc(C(F)(F)F)cn2)c1	-1.52	-3.9	i	i	i	-7.88*
CCc1ccc(OCC(=O)c2c(O)c3ccccc3oc2=O)cc1	0.03	-10.8	i	i	i	i
Cc1onc(-c2ccccc2)c1C(=O)NCCc1ccncc1	-3.4	-9.3	i	i	i	i
CNC(=O)NC(=O)C(NC1CCCc2ccccc21)c1ccccc1 (configuration not stated)	-1.37	-8.1	i	i	i	i
CN1CCN(c2nc(-c3ccc(Cl)cc3)cc(=O)[nH]2)CC1	-1.08	-15.1	i	i	i	i
Cc1nc2ccccc2c(=O)n1N(c1ccccc1)c1ccccc1	0.4	-17.3	i	i	i	i
SMILES	Kir21 block	hERG rescue	KCNQ1 pot	KCNK3 inh	KCNQ1 block	KCNK9 inh
COc1ccc(CN2CCN(c3ncnc4scc(-c5ccc(F)cc5)c34)CC2)cc1	-0.53	-11.7	i	i	i	i
COC(=O)c1ccccc1S(=O)(=O)NCc1nc2nc(C)cc(C)n2n1	0.58	-4.3	i	i	i	i
COc1cccc(CNC(=O)CSCc2cnn(-c3ccccc3)c2-n2cccc2)c1	-5.79*	-8.8	i	i	i	i
O=C1CC2(CCCCC2)Oc2ccccc21	-0.04	5.4*	i	i	i	i
Cc1ccc(S(=O)(=O)CC(O)COc2ccc(F)cc2Cl)c(C)c1 (configuration not stated)	-6.11*	-6.3	i	i	i	i
Clc1ccccc1OCCN1CCCCC1	0.04	-3.3	i	i	i	i
COc1ccccc1CN(C)CC(=O)Nc1cccc2ccccc12	-2.18	-14.1	i	i	i	i
CC(C)(C)C1CCc2c(sc(NC(=O)C3CC=CCC3C(=O)O)c2C#N)C1 (configuration not stated)	0.31	13.7*	i	i	i	i
Cc1ccc(S(=O)(=O)N(C)C)cc1NC(=S)NC(C)CCC(C)C (configuration not stated)	-0.01	-3.5	i	i	i	i
O=C(NC1CCCCC1)C(Cc1ccccc1)NS(=O)(=O)c1cccs1 (configuration not stated)	-1	7.9*	i	i	i	i
COc1ccc(C(=O)N=C2SC3CS(=O)(=O)CC3N2c2ccc(N(C)C)cc2)cc1OC (configuration not stated)	-0.56	-2.2	i	i	i	i
Cc1nc2cc(-c3ccc(Cl)cc3)nn2c(NCCN(C)C)c1C	-4.58*	-13.3	i	i	i	i
CC1CCN(c2nc(CN3CCCCC3)nc3scc(-c4ccccc4)c23)CC1	-7.62*	-20.7	i	i	i	i
N#Cc1cccc(C#N)c1Oc1ccc(N)cc1	-0.24	-4.2	i	i	i	-6.82*
CCOC(=O)N1CCN(C(=O)COC(=O)c2ccc(Cl)nc2)CC1	.	.	.	i	.	.
O=C(c1ccccc1)c1ccccc1N/C=C/c1nnnn1-c1ccccc1	0.16	-15.0	i	i	i	i
O=C(CSCc1ccccc1)NCCc1ccc(F)cc1	0.94	-6.0	i	i	i	i
Clc1ccccc1COc1ccccc1-c1nnco1	0.1	-9.5	i	i	i	i
COc1ccc(NC(=O)C(=O)NNC(=O)C(C)Oc2ccc(Cl)cc2Cl)cc1 (configuration not stated)	-0.25	34.8*	108*	i	i	i
CCCn1c(=N)n(CC(O)c2ccc(C)cc2)c2ccccc21 (configuration not stated)	-6.05*	-13.5	i	i	i	i
Cc1ccc(NS(=O)(=O)c2ccccc2Cl)c2c1CC(C)(C)O2	-4.37*	-12.7	i	i	i	i
COC(=O)C1=C(C)N(Cc2ccccc2)C(=NCc2ccccc2)N[C@H]1c1cccc(F)c1	-8.77*	-17.5	i	i	i	i
OC(CNCc1ccc(Cl)cc1)(c1ccccc1)c1ccc(F)cc1 (configuration not stated)	-3.87	-18.4	i	i	i	-7.58*
